Test results: ChEMBL document CHEMBL4828755, “A sulfonyl fluoride derivative inhibits EGFRL858R/T790M/C797S by covalent modification of the catalytic lysine” (Eur J Med Chem, 2021)
Activity calls are given as the source filed them. No cut-off for these calls is given here.

Legend:
[1] = tested on: Epidermal growth factor receptor (Homo sapiens), P00533 [UNDEFINED MUTATION]; test: Inhibition of EGFR del19/T790M/C797S triple mutant (unknown origin) using fluoresceine-labelled poly-GT peptide as substrate up to 10 uM preincubated with enzyme for 3 hrs followed by substrate and ATP addition by TR-FRET assay; conditions: dose microM <=10, time 3.0 hrs
[2] = biological target: Mitogen-activated protein kinase 3 (Homo sapiens) (UniProt P27361); test: Inhibition of GST-tagged human full length recombinant ERK1 expressed in Escherichia coli at 100 to 1000 nM by Z'-LYTE assay; conditions: dose 100-1000 nM
[3] = biological target: Fibroblast growth factor receptor 4 (Homo sapiens) (UniProt P22455); test: Inhibition of His-tagged human recombinant FGFR4 ([…] residues) expressed in baculovirus expression system at 100 to 1000 nM by Z'-LYTE assay; conditions: dose 100-1000 nM
Summary of the method: (§1)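 Z'-LYTE FRET kinase panel; phosphorylation of a reference peptide measured with ATP at each enzyme's Km. Compounds tested in 1% DMSO at 0.1 and/or 1 μM. Values are means of two independent experiments with standard deviations.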

[4] = biological target: Tyrosine-protein kinase JAK1 (Homo sapiens) (UniProt P23458); test: Inhibition of GST-tagged human recombinant JAK1 (866 to 1154 residues) expressed in baculovirus expression system at 100 to 1000 nM by Z'-LYTE assay; conditions: dose 100-1000 nM
[5] = biological target: Mitogen-activated protein kinase 14 (Homo sapiens) (UniProt Q16539); test: Inhibition of GST-tagged human full length recombinant p38 alpha expressed in Escherichia coli at 100 to 1000 nM by Z'-LYTE assay; conditions: dose 100-1000 nM
[6] = biological target: Rho-associated protein kinase 1 (Homo sapiens) (UniProt Q13464); test: Inhibition of GST-tagged human recombinant ROCK1 (1 to 535 residues) expressed in baculovirus expression system at 100 to 1000 nM by Z'-LYTE assay; conditions: dose 100-1000 nM
[7] = biological target: Vascular endothelial growth factor receptor 2 (Homo sapiens) (UniProt P35968); test: Inhibition of His-tagged human recombinant VEGFR2 (789 to 1356 residues) expressed in baculovirus expression system at 100 to 1000 nM by Z'-LYTE assay; conditions: dose 100-1000 nM; summary of the method: as §1
[8] = biological target: Epidermal growth factor receptor (Homo sapiens, UniProt P00533, C797S/L858R/T790M); test: Inhibition of EGFR L858R/T790M/C797S triple mutant (unknown origin) using […] preincubated with enzyme and ATP at 10XKm for 3 hrs followed by substrate addition and measured after 1 hr by TR-FRET assay
[9] = biological target: Epidermal growth factor receptor (Homo sapiens, UniProt P00533); assay type: ADME
[10] = biological target: T1, Aurora kinase A (Homo sapiens) (UniProt O14965); test: Inhibition of His-tagged human full length recombinant AURKA expressed in baculovirus expression system at 1 uM by Z'-LYTE assay; summary of the method: as §1
T1 sequence (whole entry): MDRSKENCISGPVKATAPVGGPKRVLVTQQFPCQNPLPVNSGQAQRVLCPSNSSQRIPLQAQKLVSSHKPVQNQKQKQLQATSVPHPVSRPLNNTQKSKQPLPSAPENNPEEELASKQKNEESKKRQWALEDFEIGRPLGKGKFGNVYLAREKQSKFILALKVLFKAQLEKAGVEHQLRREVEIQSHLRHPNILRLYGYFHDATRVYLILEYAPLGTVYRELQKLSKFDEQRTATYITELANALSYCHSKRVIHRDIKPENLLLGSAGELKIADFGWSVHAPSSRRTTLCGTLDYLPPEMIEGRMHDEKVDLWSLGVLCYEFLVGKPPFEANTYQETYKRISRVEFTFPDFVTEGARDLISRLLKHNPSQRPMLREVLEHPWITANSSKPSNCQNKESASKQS

[11] = biological target: Mitogen-activated protein kinase 3 (Homo sapiens) (UniProt P27361); test: Inhibition of GST-tagged human full length recombinant ERK1 expressed in Escherichia coli at 1 uM by Z'-LYTE assay; summary of the method: as §1
[12] = biological target: T2, Inhibitor of nuclear factor kappa-B kinase subunit beta (Homo sapiens) (UniProt O14920); test: Inhibition of GST-tagged human full length recombinant IKKbeta expressed in baculovirus expression system at 1 uM by Z'-LYTE assay; summary of the method: as §1
T2 sequence (whole entry): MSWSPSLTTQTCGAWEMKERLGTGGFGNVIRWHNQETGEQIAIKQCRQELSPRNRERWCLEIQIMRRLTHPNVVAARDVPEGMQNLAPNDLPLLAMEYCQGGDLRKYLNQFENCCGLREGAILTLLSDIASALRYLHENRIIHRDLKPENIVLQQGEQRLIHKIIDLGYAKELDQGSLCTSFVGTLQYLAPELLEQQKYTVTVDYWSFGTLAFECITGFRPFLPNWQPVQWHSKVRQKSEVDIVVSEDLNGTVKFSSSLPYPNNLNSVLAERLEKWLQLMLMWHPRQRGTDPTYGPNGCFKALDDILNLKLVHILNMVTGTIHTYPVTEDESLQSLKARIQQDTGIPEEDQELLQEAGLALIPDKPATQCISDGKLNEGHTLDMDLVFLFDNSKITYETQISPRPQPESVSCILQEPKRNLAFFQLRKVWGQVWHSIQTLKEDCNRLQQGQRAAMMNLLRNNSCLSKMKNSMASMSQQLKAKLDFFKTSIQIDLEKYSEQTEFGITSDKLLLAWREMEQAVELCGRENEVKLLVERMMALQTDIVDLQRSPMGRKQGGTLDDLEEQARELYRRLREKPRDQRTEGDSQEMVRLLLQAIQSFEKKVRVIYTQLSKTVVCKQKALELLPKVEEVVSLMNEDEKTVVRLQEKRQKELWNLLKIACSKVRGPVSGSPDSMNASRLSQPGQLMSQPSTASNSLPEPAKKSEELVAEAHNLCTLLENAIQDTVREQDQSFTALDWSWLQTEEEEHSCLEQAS

[13] = tested on: Epidermal growth factor receptor (Homo sapiens), P00533 [L858R,T790M,C797S]; test: Covalent binding affinity to recombinant EGFR L858R/T790M/C797S triple mutant (unknown origin) assessed as Lys745 sulfonylation in tryptic digested peptide IPVAIK745ELR at enzyme:compound molar concentration ratio of 1:5 incubated for 1 hr and measured following tryptic digestion by isotopic profiling analysis
Summary of the method: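 Recombinant triple-mutant EGFR co-incubated with inhibitor at 1:5 molar ratio for 1 h in Kinase Buffer A (50 mM HEPES pH 7.5, 10 mM MgCl2, 1 mM EGTA, 0.01% Brij-35); DMSO vehicle control. Reduced with DTT (15 min, 60°C), alkylated with iodoacetamide, trypsin-digested overnight at 37°C (1:10 trypsin:protein), C18 cleanup, analysed by LC-HRMS in ESI positive mode.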

[14] = tested on: Epidermal growth factor receptor (Homo sapiens), P00533 [L858R,T790M,C797S]; test: Inhibition of EGFR L858R/T790M/C797S triple mutant (unknown origin) expressed in mouse Ba/F3 cells assessed as inhibition of EGF-stimulated receptor phosphorylation incubated for 4 hrs followed by EGF stimulation for 10 mins by western blot analysis; assay type: cell-based; conditions: BaF3, dose 10-1000 nM, time 250.0 min
Summary of the method: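 Ba/F3 cells expressing EGFR L858R/T790M/C797S were treated for 4 h across increasing concentrations (DMSO ≤0.1%), then stimulated with 100 ng/ml EGF for 10 min. Lysates were immunoblotted for pEGFR (Tyr1068), EGFR and actin.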

Chain of Mitogen-activated protein kinase 3 (Homo sapiens) (P27361 whole entry): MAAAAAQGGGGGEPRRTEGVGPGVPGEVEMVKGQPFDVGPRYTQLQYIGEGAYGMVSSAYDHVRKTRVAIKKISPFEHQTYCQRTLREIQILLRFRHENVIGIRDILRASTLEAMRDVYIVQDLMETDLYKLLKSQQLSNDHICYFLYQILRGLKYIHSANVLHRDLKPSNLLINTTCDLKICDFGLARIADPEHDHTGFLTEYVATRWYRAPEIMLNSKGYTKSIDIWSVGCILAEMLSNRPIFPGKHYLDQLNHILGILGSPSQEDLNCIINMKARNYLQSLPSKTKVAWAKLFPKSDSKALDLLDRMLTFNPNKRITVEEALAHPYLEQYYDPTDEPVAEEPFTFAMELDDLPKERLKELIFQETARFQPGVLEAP
Chain of Mitogen-activated protein kinase 14 (Homo sapiens) (Q16539 whole entry, the tested form may be a part): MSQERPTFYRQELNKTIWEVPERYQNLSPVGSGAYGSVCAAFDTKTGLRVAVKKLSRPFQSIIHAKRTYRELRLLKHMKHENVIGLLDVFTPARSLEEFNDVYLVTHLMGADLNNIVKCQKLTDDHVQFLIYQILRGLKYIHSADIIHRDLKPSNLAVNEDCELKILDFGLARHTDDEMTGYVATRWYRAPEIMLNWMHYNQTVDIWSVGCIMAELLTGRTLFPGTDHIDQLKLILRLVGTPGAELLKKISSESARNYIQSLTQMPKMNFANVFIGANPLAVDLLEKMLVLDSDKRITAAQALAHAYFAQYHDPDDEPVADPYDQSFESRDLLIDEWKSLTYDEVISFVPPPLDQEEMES
Chain of Rho-associated protein kinase 1 (Homo sapiens) (Q13464 2-1354 limits assumed): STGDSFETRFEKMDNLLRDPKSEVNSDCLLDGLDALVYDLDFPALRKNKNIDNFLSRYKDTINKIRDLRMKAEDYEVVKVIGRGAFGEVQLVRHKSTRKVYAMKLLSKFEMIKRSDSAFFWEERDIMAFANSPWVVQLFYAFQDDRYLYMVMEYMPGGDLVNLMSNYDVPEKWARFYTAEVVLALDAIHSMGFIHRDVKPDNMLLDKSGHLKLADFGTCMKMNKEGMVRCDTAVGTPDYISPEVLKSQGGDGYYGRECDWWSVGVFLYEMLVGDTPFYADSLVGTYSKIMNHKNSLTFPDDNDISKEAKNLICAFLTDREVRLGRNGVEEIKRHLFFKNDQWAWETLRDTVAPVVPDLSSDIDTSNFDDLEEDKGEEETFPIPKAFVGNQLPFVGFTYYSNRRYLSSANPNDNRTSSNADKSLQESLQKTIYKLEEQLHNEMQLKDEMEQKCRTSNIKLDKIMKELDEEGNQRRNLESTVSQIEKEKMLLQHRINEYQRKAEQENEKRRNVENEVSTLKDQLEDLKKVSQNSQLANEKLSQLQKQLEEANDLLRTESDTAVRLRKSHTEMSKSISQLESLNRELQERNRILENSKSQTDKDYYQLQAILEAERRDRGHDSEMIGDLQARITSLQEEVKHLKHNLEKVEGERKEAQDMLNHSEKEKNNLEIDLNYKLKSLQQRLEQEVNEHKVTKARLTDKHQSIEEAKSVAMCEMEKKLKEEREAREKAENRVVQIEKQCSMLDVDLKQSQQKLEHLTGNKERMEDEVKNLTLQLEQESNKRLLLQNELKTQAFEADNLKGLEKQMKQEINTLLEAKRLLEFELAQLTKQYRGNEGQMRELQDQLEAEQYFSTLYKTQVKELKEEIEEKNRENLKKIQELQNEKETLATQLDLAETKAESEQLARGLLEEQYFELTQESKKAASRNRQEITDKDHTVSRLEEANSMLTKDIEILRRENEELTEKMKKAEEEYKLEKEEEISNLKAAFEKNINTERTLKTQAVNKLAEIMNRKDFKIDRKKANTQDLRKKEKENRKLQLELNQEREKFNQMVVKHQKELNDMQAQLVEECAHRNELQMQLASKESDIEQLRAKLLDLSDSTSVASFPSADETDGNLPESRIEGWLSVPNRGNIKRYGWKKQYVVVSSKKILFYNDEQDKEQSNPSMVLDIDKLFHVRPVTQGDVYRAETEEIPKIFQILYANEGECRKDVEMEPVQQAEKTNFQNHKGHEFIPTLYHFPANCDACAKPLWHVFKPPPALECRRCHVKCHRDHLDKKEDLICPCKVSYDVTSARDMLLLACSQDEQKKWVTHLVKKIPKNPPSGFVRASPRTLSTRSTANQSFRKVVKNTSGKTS
Chain of Tyrosine-protein kinase JAK1 (Homo sapiens) (P23458 whole entry, the tested form may be a part): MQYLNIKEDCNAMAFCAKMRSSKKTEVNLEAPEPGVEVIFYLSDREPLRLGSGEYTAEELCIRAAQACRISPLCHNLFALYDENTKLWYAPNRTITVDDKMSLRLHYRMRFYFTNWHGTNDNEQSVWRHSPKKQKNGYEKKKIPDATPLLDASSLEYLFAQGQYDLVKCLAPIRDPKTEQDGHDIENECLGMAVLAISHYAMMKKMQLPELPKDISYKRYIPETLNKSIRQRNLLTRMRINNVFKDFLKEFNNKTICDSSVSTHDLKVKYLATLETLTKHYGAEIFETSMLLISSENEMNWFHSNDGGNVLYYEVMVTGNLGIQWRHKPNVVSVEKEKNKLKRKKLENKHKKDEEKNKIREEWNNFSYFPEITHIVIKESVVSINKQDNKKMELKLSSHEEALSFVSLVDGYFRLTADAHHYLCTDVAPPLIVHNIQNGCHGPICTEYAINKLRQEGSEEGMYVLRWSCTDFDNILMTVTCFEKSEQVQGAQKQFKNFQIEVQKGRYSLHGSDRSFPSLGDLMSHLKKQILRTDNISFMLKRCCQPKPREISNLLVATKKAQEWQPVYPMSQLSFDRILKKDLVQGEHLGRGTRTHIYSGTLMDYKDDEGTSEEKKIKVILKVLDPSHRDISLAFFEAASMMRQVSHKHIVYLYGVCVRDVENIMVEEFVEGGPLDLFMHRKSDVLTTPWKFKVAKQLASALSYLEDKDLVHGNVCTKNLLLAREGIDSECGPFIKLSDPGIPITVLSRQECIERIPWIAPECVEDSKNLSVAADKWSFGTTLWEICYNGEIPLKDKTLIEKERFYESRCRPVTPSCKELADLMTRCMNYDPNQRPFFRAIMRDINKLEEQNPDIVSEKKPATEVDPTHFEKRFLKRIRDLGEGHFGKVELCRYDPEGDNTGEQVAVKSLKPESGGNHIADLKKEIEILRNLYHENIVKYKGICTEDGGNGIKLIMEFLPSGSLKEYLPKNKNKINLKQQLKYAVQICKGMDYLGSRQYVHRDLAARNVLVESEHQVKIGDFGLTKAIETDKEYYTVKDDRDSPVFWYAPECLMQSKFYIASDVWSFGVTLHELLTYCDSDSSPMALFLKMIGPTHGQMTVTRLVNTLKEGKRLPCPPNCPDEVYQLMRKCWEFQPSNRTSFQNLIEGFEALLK
Chain of Vascular endothelial growth factor receptor 2 (Homo sapiens) (P35968 whole entry, the tested form may be a part): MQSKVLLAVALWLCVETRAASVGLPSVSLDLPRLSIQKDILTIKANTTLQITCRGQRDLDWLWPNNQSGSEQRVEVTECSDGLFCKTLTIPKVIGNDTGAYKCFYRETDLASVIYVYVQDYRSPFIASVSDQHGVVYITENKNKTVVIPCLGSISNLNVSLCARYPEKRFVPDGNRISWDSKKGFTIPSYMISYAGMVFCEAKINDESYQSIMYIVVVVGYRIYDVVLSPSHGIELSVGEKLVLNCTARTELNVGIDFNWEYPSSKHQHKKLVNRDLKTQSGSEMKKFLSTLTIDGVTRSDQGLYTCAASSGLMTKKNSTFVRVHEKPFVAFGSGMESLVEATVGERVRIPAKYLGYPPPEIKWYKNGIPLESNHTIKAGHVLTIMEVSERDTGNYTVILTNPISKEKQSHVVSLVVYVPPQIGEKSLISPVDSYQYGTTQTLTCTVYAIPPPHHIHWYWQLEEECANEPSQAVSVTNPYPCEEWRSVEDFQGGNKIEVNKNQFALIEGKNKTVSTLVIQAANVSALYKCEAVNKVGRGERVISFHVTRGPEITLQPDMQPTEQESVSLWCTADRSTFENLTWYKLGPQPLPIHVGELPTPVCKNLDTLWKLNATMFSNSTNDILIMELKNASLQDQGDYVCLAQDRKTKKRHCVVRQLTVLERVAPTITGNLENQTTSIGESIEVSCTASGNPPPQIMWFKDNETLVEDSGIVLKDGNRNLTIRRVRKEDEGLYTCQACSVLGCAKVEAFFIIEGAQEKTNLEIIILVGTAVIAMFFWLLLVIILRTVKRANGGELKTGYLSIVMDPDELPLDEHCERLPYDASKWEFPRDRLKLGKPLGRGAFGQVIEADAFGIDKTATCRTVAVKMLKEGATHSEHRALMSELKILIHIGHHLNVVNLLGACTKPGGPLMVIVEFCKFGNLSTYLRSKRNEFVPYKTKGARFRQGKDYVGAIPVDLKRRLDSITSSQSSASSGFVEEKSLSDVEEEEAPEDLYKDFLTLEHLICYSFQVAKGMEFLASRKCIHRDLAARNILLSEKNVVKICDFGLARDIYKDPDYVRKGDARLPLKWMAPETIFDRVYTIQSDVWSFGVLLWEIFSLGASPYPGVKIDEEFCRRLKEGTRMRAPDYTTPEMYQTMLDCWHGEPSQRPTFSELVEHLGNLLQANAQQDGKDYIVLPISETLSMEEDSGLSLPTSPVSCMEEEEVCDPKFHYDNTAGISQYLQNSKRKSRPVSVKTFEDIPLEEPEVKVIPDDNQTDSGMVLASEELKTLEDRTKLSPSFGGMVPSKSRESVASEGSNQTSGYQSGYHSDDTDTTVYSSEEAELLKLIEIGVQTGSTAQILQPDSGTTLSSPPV

| SMILES | inhibition [1] | inhibition [2] | inhibition [3] | inhibition [4] | inhibition [5] | inhibition [6] | inhibition [7] | IC50 [8] [nM] | IC50 [9] [nM] | inhibition [10] [%] | inhibition [11] [%] | inhibition [12] [%] | Activity [13] | inhibition [14] |
| --- | --- | --- | --- | --- | --- | --- | --- | --- | --- | --- | --- | --- | --- | --- |
| C#CCNC(=O)c1cc(Nc2cc(C3CC3)[nH]n2)nc(N2CCN(Cc3ccc(S(=O)(=O)F)cc3)CC2)n1 | inactive | inactive | inactive | inactive | inactive | inactive | inactive | – | – | – | – | – | – | – |
| COc1cc(N2CCN(C(C)=O)CC2)ccc1Nc1ncc(Cl)c(Nc2ccc(NCc3ccc(S(=O)(=O)F)cc3)cc2)n1 | – | – | – | – | – | – | – | 23 | 30 | 100 | < 25 | < 25 | Active | Dose-Dependent Effect |
